From ChEMBL document CHEMBL1166006, “Bacterial transferase MraY inhibitors: synthesis and biological evaluation” (Bioorg Med Chem, 2010)
Activity calls are given as the source filed them. The rule behind the calls is not given here.

What was measured:
Escherichia coli = assay: Inhibition of Escherichia coli MurG at 1 mM after 30 mins
Method in brief: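 MurG from E. coli was assayed in final 200 mM Tris–HCl pH 7.5, 10 mM MgCl₂, UDP-[¹⁴C]GlcNAc, lipid I analogue and 35% (v/v) DMSO. The reaction ran 30 min at 37 °C and was stopped by boiling 3 min, then lyophilised. The residue was taken up in 2-propanol/ammonium hydroxide/water (6:3:1), which was also the chromatography mobile phase. Radioactive spots were quantified by scanner.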

[1] = target: T1, Phospho-N-acetylmuramoyl-pentapeptide-transferase (Bacillus subtilis (strain 168), UniProt Q03521); assay: Inhibition of Bacillus subtilis transferase MraY after 30 mins
T1 sequence (Q03521 whole entry): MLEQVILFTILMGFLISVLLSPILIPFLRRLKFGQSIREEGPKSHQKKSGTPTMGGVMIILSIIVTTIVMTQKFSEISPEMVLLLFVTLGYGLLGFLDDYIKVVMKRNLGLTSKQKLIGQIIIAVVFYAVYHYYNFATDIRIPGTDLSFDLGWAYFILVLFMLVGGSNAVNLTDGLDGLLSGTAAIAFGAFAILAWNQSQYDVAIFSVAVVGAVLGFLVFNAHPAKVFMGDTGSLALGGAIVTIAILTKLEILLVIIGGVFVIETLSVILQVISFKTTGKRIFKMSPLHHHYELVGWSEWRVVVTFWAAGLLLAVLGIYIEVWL
Method in brief: (§1)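 Enzyme addition started the reaction, which ran 30 min at 37 °C and was stopped by 1 min at 100 °C. Radioactive spots were quantified by scanner. Residual activity (screen at 2 mM) and IC₅₀ were calculated against an inhibitor-free control; mean of triplicates.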

[2] = target: T2, Phospho-N-acetylmuramoyl-pentapeptide-transferase (Bacillus subtilis (strain 168)) (UniProt Q03521); assay: Inhibition of Bacillus subtilis transferase MraY assessed as residual activity at 2 mM after 30 mins; method in brief: as §1
T2 sequence (whole entry): T1 sequence (Q03521 whole entry)

inhibition (Escherichia coli) | IC50 [1] [µM] | Activity [2] [%] | Structure (SMILES)
inactive | 600 |  | N=C(N)NCc1cn(C[C@H]2O[C@@H](OC[C@H]3O[C@@H](Cn4ccc(=O)[nH]c4=O)[C@@H](O)[C@@H]3O)[C@H](O)[C@@H]2O)nn1
inactive | 820 |  | O=C(NCc1cn(C[C@H]2O[C@@H](OC[C@H]3O[C@@H](Cn4ccc(=O)[nH]c4=O)[C@@H](O)[C@@H]3O)[C@H](O)[C@@H]2O)nn1)[C@@H]1CCCN1
inactive |  | 61 | O=C(NC[C@H]1O[C@@H](OC[C@H]2O[C@@H](Cn3ccc(=O)[nH]c3=O)[C@@H](O)[C@@H]2O)[C@H](O)[C@@H]1O)[C@@H]1CCCN1
inactive | 1790 |  | N=C(N)NC[C@H]1O[C@@H](OC[C@H]2O[C@@H](Cn3ccc(=O)[nH]c3=O)[C@@H](O)[C@@H]2O)[C@H](O)[C@@H]1O
inactive | 580 |  | NC[C@H]1O[C@@H](OC[C@H]2O[C@@H](Cn3ccc(=O)[nH]c3=O)[C@@H](O)[C@@H]2O)[C@H](O)[C@@H]1O
inactive | 595 |  | NCc1cn(C[C@H]2O[C@@H](OC[C@H]3O[C@@H](Cn4ccc(=O)[nH]c4=O)[C@@H](O)[C@@H]3O)[C@H](O)[C@@H]2O)nn1
